Reference: PMC3753066 (Nature methods, 2013)
≈ marks a conversion by molar mass, not a printed value. Starred links: 1 amine or outer side, 2 acyl side, 3 side chain; linkers in the order of their positions; H or OH if unused. Non-standard residues stand in square brackets, D forms with d. Residues, ends and D or L forms follow the SMILES beside them. X1 = CCCCCCCC[C@@H](C(=O)[*:2])N(C)[*:1]; Gly(octyl) = CCCCCCCC[C@H](N)C(=O)O; NMeL = CN[C@@H](CC(C)C)C(=O)O

Experiments:
MsbA = MsbA (Escherichia coli, UniProt P60752); test: MsbA ATPase activity and stability in BPs or detergent; assay type: biochemical, E. coli; settings: for ATPase activity of MsbA solubilized in the reagent: measured in triplicate at 37 °C, 20 mM Tris pH 7.5, 20 mM NaCl, 0.2–0.5 mg/mL
Method in brief: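 E. coli MsbA purified in UDM, then mixed with peptide at 50:1–100:1 molar ratio (peptide:protein). Detergent was removed by dialysis (6 kDa cutoff, 4 °C, 1–2 days, TLC-monitored) and the supernatant kept after 300,000 × g, 2 h, 4 °C. Comparison preparations were in UDM, LMNG, Amphipol A8-35 (5:1 w/w) or MSP1D1/DMPC nanodiscs. Samples (0.2–0.5 mg/mL) were held at RT up to 40 days, with linked-enzyme ATPase read-out, means ± standard error.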

[1] = Water solubility of the peptides; assay type: physicochemical

Chain of MsbA (P60752 whole entry): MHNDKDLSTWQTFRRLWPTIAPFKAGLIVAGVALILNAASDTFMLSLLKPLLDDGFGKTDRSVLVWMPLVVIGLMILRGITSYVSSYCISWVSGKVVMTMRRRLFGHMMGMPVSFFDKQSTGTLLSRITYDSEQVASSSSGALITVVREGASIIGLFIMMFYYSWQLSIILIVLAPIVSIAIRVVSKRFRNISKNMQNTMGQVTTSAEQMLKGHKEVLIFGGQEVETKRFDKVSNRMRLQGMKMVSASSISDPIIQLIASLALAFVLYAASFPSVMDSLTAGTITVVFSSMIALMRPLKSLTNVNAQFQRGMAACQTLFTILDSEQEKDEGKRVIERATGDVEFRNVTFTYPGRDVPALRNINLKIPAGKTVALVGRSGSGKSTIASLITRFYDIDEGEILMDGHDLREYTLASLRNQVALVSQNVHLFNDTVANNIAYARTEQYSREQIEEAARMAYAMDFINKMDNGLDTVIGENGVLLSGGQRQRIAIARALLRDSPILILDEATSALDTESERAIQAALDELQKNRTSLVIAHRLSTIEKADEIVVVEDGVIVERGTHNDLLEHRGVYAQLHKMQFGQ

loss of MsbA ATPase activity (MsbA; within the first day of incubation at RT, accompanied by protein precipitation)	SMILES	change of MsbA ATPase activity on incubation (MsbA; 40 days of incubation at RT)	ATPase activity of MsbA solubilized in the reagent (MsbA)	solubility [1] [µM]
–	CCCCCCCC[C@H](NC(C)=O)C(=O)N[C@@H](CO)C(=O)N[C@@H](CC(C)C)C(=O)N[C@@H](CO)C(=O)N(C)[C@@H](CC(C)C)C(=O)N[C@@H](CC(=O)O)C(=O)N[C@@H](CCCCCCCC)C(=O)N[C@@H](CC(=O)O)C(N)=O [BP-1] (Ac-[Gly(octyl)]SLS[NMeL]D[Gly(octyl)]D-NH2)	little change	~ 4 μmol/min/mg	~3000 (≈ 3130 µg/mL)
–	CCCCCCCC[C@H](NC(C)=O)C(=O)N[C@@H](CO)C(=O)N(C)[C@@H](CC(C)C)C(=O)N[C@@H](CO)C(=O)N(C)[C@@H](CC(C)C)C(=O)N[C@@H](CC(=O)O)C(=O)N[C@@H](CCCCCCCC)C(=O)N[C@@H](CC(=O)O)C(N)=O [BP-2] (Ac-[Gly(octyl)]S[NMeL]S[NMeL]D[Gly(octyl)]D-NH2)	–	–	~3000 (≈ 3170 µg/mL)
–	CCCCCCCC[C@H](NC(C)=O)C(=O)N[C@@H](CO)C(=O)N(C)[C@@H](CC(C)C)C(=O)N[C@@H](CO)C(=O)N(C)[C@@H](CC(C)C)C(=O)N[C@@H](CC(=O)O)C(=O)N(C)[C@@H](CCCCCCCC)C(=O)N[C@@H](CC(=O)O)C(N)=O [BP-3] (Ac-[Gly(octyl)]S[NMeL]S[NMeL]D[X1]D-NH2)	–	–	~1000 (≈ 1070 µg/mL)
~ 80%	CCCCCCCCCCCO[C@@H]1O[C@H](CO)[C@@H](O[C@H]2O[C@H](CO)[C@@H](O)[C@H](O)[C@H]2O)[C@H](O)[C@H]1O [UDM, β-D-undecylmaltoside, reference compound]	–	2.2 µmol/min/mg	–
